According to ChEMBL document CHEMBL1123910, “Indolizidine and quinolizidine derivatives of the dopamine autoreceptor agonist 3-(3-hydroxyphenyl)-N-n-propylpiperidine (3-PPP)” (1987):

Experiments:
Format in all cases: functional
[1] = tested on: Rattus norvegicus; assay: Antagonism of apomorphine induced stereotype was recorded at 30 minutes after apomorphine subcutaneous administration; settings: sc, 0.5 h
Procedure, shortened: (§1)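 Rats housed in wire mesh cages from the day before. Test drug or saline given sc 30 min before apomorphine (8.2 µmol = 2.5 mg/kg, sc). Oral stereotypy (licking, biting) scored every 15 min for 90 min. ED50 taken from the 30-min post-apomorphine observation, when control activity peaked.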

[2] = tested on: Rattus norvegicus; assay: Contralateral circling behavior in 6-OH-DA-lesioned rats was recorded after subcutaneous administration
[3] = tested on: Rattus norvegicus; assay: Inhibition of spontaneous locomotor activity was performed in photocell cages at 30-45 minutes after subcutaneous administration
Procedure, shortened: (§2)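 Rats in photocell cages. Motility counted 30-45 min after sc test drug or saline. Injection volume 5 mL/kg.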

[4] = tested on: Rattus norvegicus; assay: Reversal of reserpine plus alpha-Methyl-p-tyrosine-induced hypoactivity in rats was recorded at 1 hr after subcutaneous administration; settings: sc
Procedure, shortened: (§3)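 Rats pretreated with reserpine (8.2 µmol/kg = 5 mg/kg sc) 16-20 h before, and α-methyl-p-tyrosine methyl ester (813 µmol/kg = 200 mg/kg ip) 2 h before, test drug or saline. Motility measured under artificial light for 1 h from injection. Counts scored 0 (0-49), 1 (50-149) or 2 (>150). ED50 by log-probit as dose giving half-maximal score.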

[5] = tested on: Rattus norvegicus; assay: Antagonism of apomorphine induced stereotype in rats was recorded at 30 minutes after subcutaneous administration apomorphine; settings: sc, 0.5 h; procedure, shortened: as §1
[6] = tested on: Rattus norvegicus; assay: Reversal of reserpine plus alpha-Methyl-p-tyrosine-induced hypoactivity in rats was recorded after subcutaneous administration; settings: sc; procedure, shortened: as §3
[7] = tested on: Rattus norvegicus; assay: Antagonism of apomorphine induced stereotype in rats was recorded after subcutaneous administration of apomorphine; settings: sc; procedure, shortened: as §1
[8] = tested on: Rattus norvegicus; assay: Inhibition of spontaneous locomotor activity was performed in photocell cages. Motility was measured at […] after subcutaneous administration; settings: sc; procedure, shortened: as §2
[9] = species: Rattus norvegicus; assay: Inhibition of spontaneous locomotor activity was performed in photocell cages. Motility was measured at 5 minutes
Procedure, shortened: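 Rats in photocell cages. Motility counted 5 min after sc injection of test drug. Injection volume 5 mL/kg.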

[10] = tested on: Rattus norvegicus; assay: Antagonism of apomorphine induced stereotype in rats was recorded at 30 minutes after subcutaneous administration of apomorphine; settings: sc, 0.5 h; procedure, shortened: as §1
[11] = tested on: Rattus norvegicus; assay: Ispilateral circling behavior in 6-OH-DA-lesioned rats was recorded after subcutaneous administration; settings: sc
[12] = species: Rattus norvegicus; assay: Reversal of reserpine plus alpha-Methyl-p-tyrosine-induced hypoactivity in rats was recorded.; procedure, shortened: as §3
[13] = tested on: Rattus norvegicus; assay: Reversal of reserpine plus alpha-Methyl-p-tyrosine-induced hypoactivity in rats was recorded at 1 h after administration; procedure, shortened: as §3
[14] = tested on: Rattus norvegicus; assay: Inhibition of spontaneous locomotor activity was performed in photocell cages. Motility was measured at […] after subcutaneous administration; value ranges from 4.2-11; settings: sc; procedure, shortened: as §2
[15] = Rattus norvegicus, sc, read-out: ED50

SMILES: Oc1cccc(C2=CCCN3CCCCC23)c1 (stereo not drawn)
- ED50 [1]: 34 µmol/kg
- ED50 [2, 15]: > 87 µmol/kg
- ED50 [3, 15]: 8.5 µmol/kg
- ED50 [4]: > 87 µmol/kg

SMILES: Oc1cccc(C2CCC3CCCN3C2)c1 (single isomer, unassigned)
- ED50 ([3]; sc): > 67 µmol/kg

SMILES: Oc1cccc(C2CCCN3CCCC23)c1 (single isomer, unassigned; (+))
- ED50 [2]: 7.1 µM/kg
- ED50 [5]: > 157 µmol/kg
- ED50 [6]: 150 µmol/kg
- ED50 [3]: 3.9 µM/kg

SMILES: Oc1cccc(C2CCC3CCCN3C2)c1 (stereo not drawn)
- ED50 [2, 15]: > 67 µmol/kg
- ED50 [3, 15]: > 67 µmol/kg

SMILES: Oc1cccc(C2CCCN3CCCC23)c1 (stereo in doubt; 19e)
- ED50 [2]: 13 µM/kg
- ED50 [7]: > 134 µmol/kg
- ED50 ([3]; sc): 7.5 µmol/kg

SMILES: Oc1cccc(C2CCCN3CCCCC23)c1 (single isomer, unassigned; 20a)
- ED50 [2]: >64 µM/kg
- ED50 [3]: >64 µM/kg

SMILES: CN1CCc2cccc3c2[C@H]1Cc1ccc(O)c(O)c1-3 [APOMORPHINE]
- ED50 [2, 15]: 0.058 µmol/kg
- ED50 [4]: 0.27 µmol/kg
- ED50 [8]: 0.64 µmol/kg
- ED50 [9]: 0.092 µmol/kg

SMILES: Oc1cccc(C2CCCN3CCCC23)c1 (single isomer, unassigned; (-))
- ED50 [2]: >79 µM/kg
- ED50 [10]: 100 µmol/kg
- ED50 [3]: 40 µM/kg

SMILES: Oc1cccc(C2CCC3CCCCN3C2)c1 (stereo not drawn) [listing 1 of 2 here]
- ED50 [2, 15]: > 64 µmol/kg
- ED50 ([3]; sc): > 62 µmol/kg

SMILES: Oc1cccc(C2CCCN3CCCCC23)c1 (single isomer, unassigned; 20e)
- ED50 [2, 15]: > 87 µmol/kg
- ED50 [3, 15]: 63 µmol/kg

SMILES: Oc1cccc(C2CCCN3CCCC23)c1 (stereo in doubt; 19a)
- ED50 [2]: >67 µM/kg
- ED50 [3]: >67 µM/kg

SMILES: Oc1cccc(C2CCC3CCCCN3C2)c1 (stereo not drawn) [listing 2 of 2 here]
- ED50 [11]: 9.3 µmol/kg
- ED50 [12]: > 62 µmol/kg
- ED50 [3, 15]: > 64 µmol/kg

SMILES: CCCN1CCCC(c2cccc(O)c2)C1 (stereo not drawn)
- ED50 [2, 15]: 1.7 µmol/kg
- ED50 [10]: > 67 µmol/kg
- ED50 [3, 15]: 3.4 µmol/kg

SMILES: CCCN1CCC[C@H](c2cccc(O)c2)C1
- ED50 [2, 15]: 1.9 µmol/kg
- ED50 [13]: 40 µmol/kg
- ED50 [10]: 63 µmol/kg

SMILES: CCCN1CCC[C@@H](c2cccc(O)c2)C1 [PRECLAMOL]
- ED50 [2, 15]: 0.77 µmol/kg
- ED50 [13]: > 67 µmol/kg
- ED50 [5]: 33 µmol/kg
- ED50 [9]: 1.9 µmol/kg
- ED50 [14]: 11 µmol/kg
